Screens as filed in PubChem BioAssay.
Compounds with a hit are over-represented: about 3.1% of the library has one in this group of screens.
hERG protect – shields human hERG channel from block by proarrhythmic agents; CHO-hERG, FluxOR thallium flux, dofetilide IC70 present; activation (rescue from dofetilide block), less the hit threshold, % at 10 µM; 310,000 tested, 0.51% active; AID 1511;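 active = activation above the mean of controls blocked by dofetilide plus 5 SD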;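 also: thallium influx through hERG after potassium depolarization seen as dye fluorescence rise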
Target sequence (Q12809 whole entry, looked up): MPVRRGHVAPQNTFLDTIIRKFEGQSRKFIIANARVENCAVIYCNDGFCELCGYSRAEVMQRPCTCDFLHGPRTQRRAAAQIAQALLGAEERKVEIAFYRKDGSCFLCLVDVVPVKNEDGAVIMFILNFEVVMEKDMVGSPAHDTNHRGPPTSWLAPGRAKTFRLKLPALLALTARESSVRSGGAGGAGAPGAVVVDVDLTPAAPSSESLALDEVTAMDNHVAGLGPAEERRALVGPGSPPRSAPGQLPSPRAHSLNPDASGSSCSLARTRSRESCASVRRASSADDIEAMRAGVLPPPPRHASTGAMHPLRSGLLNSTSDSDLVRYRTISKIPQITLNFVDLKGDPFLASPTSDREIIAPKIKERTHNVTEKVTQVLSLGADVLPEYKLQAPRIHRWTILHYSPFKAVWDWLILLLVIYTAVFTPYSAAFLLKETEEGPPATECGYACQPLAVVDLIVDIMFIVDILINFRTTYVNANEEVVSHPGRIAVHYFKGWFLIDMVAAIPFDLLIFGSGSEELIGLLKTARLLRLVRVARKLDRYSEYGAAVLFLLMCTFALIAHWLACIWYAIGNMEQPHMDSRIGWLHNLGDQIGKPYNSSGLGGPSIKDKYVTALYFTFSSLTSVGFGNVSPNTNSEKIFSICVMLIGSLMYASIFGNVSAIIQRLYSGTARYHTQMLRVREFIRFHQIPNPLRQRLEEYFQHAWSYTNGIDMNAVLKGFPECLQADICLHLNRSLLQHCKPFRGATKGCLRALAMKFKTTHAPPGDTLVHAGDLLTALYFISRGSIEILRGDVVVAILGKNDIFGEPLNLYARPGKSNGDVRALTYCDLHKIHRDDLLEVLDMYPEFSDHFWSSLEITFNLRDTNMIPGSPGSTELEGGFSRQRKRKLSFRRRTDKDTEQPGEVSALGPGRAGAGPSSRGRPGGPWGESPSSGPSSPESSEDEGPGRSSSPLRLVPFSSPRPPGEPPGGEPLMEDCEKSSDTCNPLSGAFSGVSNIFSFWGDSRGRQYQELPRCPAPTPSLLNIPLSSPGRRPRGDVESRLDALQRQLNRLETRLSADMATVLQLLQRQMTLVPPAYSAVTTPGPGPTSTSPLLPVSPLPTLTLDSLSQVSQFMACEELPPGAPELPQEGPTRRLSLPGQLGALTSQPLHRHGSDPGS
KCNQ1 pot – potentiators or activators of human KCNQ1 potassium channel. 310,000 tested, 0.35% active. CHO-K1 KCNQ1, thallium flux FluxOR fluorescence; stronger effect = higher value. B-score at 10 µM. P51787;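 active = fluorescence ratio B-score, a plate-corrected score, at least three library SD, with initial intensity B-score within 5 SD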
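Assay system: stable KCNQ1 CHO-K1 line; medium: assay buffer, equal DMSO in all wells; timing: 90 min dye loading and 20 min compound exposure, both at room temperature; technique: kinetic FluxOR thallium fluorescence, 10-s 1-Hz baseline, 110-s post-stimulus read; read-out basis: B score of baseline-normalized fluorescence ratio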
KCNK9 inh – human KCNK9 channel inhibition; Q9NPC2; HEK293 KCNK9, FluxOR thallium flux fluorescence; stronger effect = lower value; B-score at 10 µM; 310,000 tested, 1.2% active;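 active = ratio B-score over 3 SD below the library mean, with starting fluorescence within 5 SD of its mean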;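 also: negative B-score means less thallium flux so channel inhibition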
KCNQ1 block – blocks the human KCNQ1 potassium channel; AID 2642; 310,000 tested, 1.3% active; CHO-K1 KCNQ1, FluxOR thallium flux fluorescence; stronger effect = higher value; B-score at 10 µM; P51787;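 active = compounds whose thallium flux B-score, printed positive for inhibition, exceeds three library SD while starting fluorescence stays within three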;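 also: channel opened by potassium depolarization with thallium stimulus after 20 min compound exposure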
KCNK3 inh – human KCNK3 channel inhibition, primary screen; O14649; CHO-KCNK3 thallium flux, FluxOR fluorescence; stronger effect = lower value; B-score at 10 µM; 340,000 tested, 0.84% active; AID 602410;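 active = B-score under library mean minus 4 SD, starting fluorescence ratio at most library mean plus 5 SD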;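 also: more negative B-score means stronger inhibition of thallium flux through KCNK3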
Active calls of the source: *; i = inactive; / = no result shown.

SMILES	hERG protect	KCNQ1 pot	KCNK9 inh	KCNQ1 block	KCNK3 inh
Cc1cc(C)cc(NC(=O)COC(=O)c2cccc(S(=O)(=O)N3CCCCC3)c2)c1	/	/	/	/	i
CCc1ccccc1NC(=O)c1ccccc1Sc1ccc([N+](=O)[O-])cc1Cl	-3.7	i	-7.16*	i	i
CCN(CC)c1ncnc2scc(C3COc4ccccc4O3)c12 (stereo unspecified)	-9.6	i	-7.62*	i	i
NC(=O)C[C@H](NC(=O)c1ccc(Cl)cc1)C(=O)OCc1ccccc1	/	/	/	/	i
Cn1cccc1/C=C1/SC(=S)N(CC(=O)O)C1=O	-11.3	i	i	i	i
CCN1CCN(CCNC(=O)c2ccc(/C=C3/Sc4ccccc4N(Cc4ccccc4C)C3=O)cc2)CC1	-34.4	i	i	14*	i
COc1ccc(OCC(=O)NNC(=O)C(=O)Nc2cc(OC)ccc2OC)cc1	14.7*	i	i	i	i
CCCCNC(=S)NNC(=O)c1nn(C)c(C)c1Cl	-13.8	17*	i	i	i
CN1CC(c2ccccn2)C2(SC(=S)N(Cc3ccccc3)C2=O)C12C(=O)Nc1ccccc12 (stereo unspecified)	-10.7	i	i	6*	i
O=[N+]([O-])c1ccc(O)c(-c2nc(-c3ccccc3)c(-c3cccs3)[nH]2)c1	-19.4	i	i	i	i
Oc1ccc(C=NCCc2ccccc2)cc1	-4.0	i	i	i	i
COc1ccc(CNS(=O)(=O)c2ccc(F)c(C(=O)Nc3ccccc3OC)c2)cc1	-3.2	i	i	i	i
O=[N+]([O-])c1ccc(NN=Cc2ccccc2)nc1	/	/	/	/	i
CCOc1cc2c(cc1/C=C/c1noc(C)c1[N+](=O)[O-])OC(C)C2 (stereo unspecified)	-9.2	i	i	7*	i
CCOC(=O)c1c(NS(=O)(=O)Cc2ccccc2)sc2c1CCCC2	78.4*	i	i	i	i
CCN1CCN(c2ncnc3scc(-c4ccc(OC)cc4)c23)CC1	-6.8	i	i	i	i
Cc1ccccc1CC1(CO)CCCN(C(=O)c2cc(Cl)ccc2F)C1 (stereo unspecified)	-13.4	i	i	i	i
O=C(NNC(=O)c1cccc(Br)c1)Nc1ccc(Cl)cc1	-7.8	i	i	i	i
CC(C)(C)OC(=O)NCCCC[C@H](NC(=O)c1nc[nH]c1C(=O)N[C@@H](CCCCNC(=O)OC(C)(C)C)C(=O)OC(C)(C)C)C(=O)OC(C)(C)C	-9.7	i	-7*	i	i
C/C(=N\NC(=O)C1CC1)c1ccc(C)cc1C	-4.6	i	i	i	i
O=C(CCN1CCc2ccccc2C(c2ccccc2)C1)c1ccc2c(c1)OCCO2 (stereo unspecified)	-31.4	i	i	11*	i
COc1ccccc1CNC(=O)C1Cc2cc(S(=O)(=O)N3CCCCC3)ccc2N1C(C)=O (stereo unspecified)	-8.6	i	i	i	i
CCCc1nc2oc3c(NCCN(C)C)ncnc3c2c2c1CCCC2	-7.1	8*	i	i	i
CC(SC1=NCCS1)C(=O)Nc1nnc(-c2ccc(F)cc2)s1 (stereo unspecified)	-7.2	i	i	i	i
O=C(NN1C(=O)/C(=C/c2ccc(O)cc2)SC1=S)c1cccc(O)c1	-11.8	i	-9.14*	8*	i
SMILES	hERG protect	KCNQ1 pot	KCNK9 inh	KCNQ1 block	KCNK3 inh
CC(C)C(=O)Nc1ccc2c(c1)Cc1cc(NC(=O)C(C)C)ccc1-2	6.0*	i	i	i	i
Cc1cc(S(=O)(=O)NCc2ccncc2)c(C)cc1Br	-15.2	i	i	6*	i
S=C(NCc1ccc(Cl)cc1)Nc1ccccc1	-7.0	i	i	i	i
C=CCn1c(SCc2c(C)noc2C)nc2ccccc2c1=O	-12.1	i	i	i	i
Cc1c(CCC(=O)NCCC(=O)O)c(=O)oc2c(C)c3oc4c(c3cc12)CCCC4	-6.9	i	i	i	i
COc1ccc(C(C[N+](=O)[O-])c2c(-c3ccccc3)cc3ccccn23)cc1 (stereo unspecified)	-11.0	i	i	8*	i
O=C(c1ccc2c(c1)OCO2)C1CCCN(Cc2cccn2-c2cccnc2)C1 (stereo unspecified)	-7.0	i	i	i	i
CC1(C)SC(=S)N(/N=C/c2ccccc2O)C1N(O)C(=O)Nc1ccccc1 (stereo unspecified)	-16.2	i	i	8*	i
CCOc1ccccc1NC(=O)CC(O)(C(F)(F)F)C(F)(F)F	-10.2	i	i	6*	i
CCCCNC(=O)c1sc(=S)n2c1[nH]c(=O)c1ccccc12	-30.9	i	i	i	i
Cn1c(COc2cccc3ccccc23)nnc1SCC(=O)OC1CCCCC1	-11.5	i	i	i	i
CC(=Nc1ccccc1)C1=C(O)C(CC(C)C)NC1=O (stereo unspecified)	/	/	/	/	i
O=C(Nc1nc(=O)n(C(=O)C2CC2)s1)c1ccccc1	-12.8	i	i	i	i
Cc1ccc(S(=O)(=O)N(C)C)cc1NC(=S)NC(C)CCC(C)C (stereo unspecified)	-3.5	i	i	i	i
COc1cc(CNc2ccc3[nH]c(=O)[nH]c3c2)cc(Br)c1OCc1ccccc1F	-2.8	i	i	i	i
O=C1c2ccccc2C2(c3cc(C(F)(F)F)cc(C(F)(F)F)c3)NCCN12 (stereo unspecified)	-7.6	14*	i	i	i
CC(Sc1ncn[nH]1)C(=O)Nc1cc(C(F)(F)F)ccc1Cl (stereo unspecified)	/	/	/	/	i
COc1cccc(Cn2cnc3c(NS(=O)(=O)c4ccc(Cl)cc4Cl)c(C)c(C)cc32)c1	-3.0	i	i	i	i
CCN(CC)CCN(C(=O)c1ccc2c(c1)CCCC2)c1nc2ccc(OC)cc2s1	-29.3	i	i	12*	i
COC(=O)CNC(c1ccccc1Cl)c1cc(Br)ccc1NS(=O)(=O)c1ccc(C)cc1 (stereo unspecified)	-13.2	i	-6.82*	i	i
CCCCOc1cc(=O)[nH]c(=O)[nH]1	4.7*	i	i	i	i
CCCCCCc1cc2cc(C(=O)OCC)c(=O)oc2cc1O	-3.8	i	i	8*	i
O=C(Cn1c(COc2ccccc2)nc2ccccc21)Nc1cccc(Cl)c1	6.2*	i	i	i	i
COc1cccc(C(=O)NC(=S)Nc2ccc(Cl)cc2C(=O)O)c1	-5.1	i	i	i	i
COc1cc(/C=C/C(=O)c2ccc3c(c2)OCO3)cc(Cl)c1O	-11.8	i	-7.04*	6*	i
COc1cccc(N2C(=O)Nc3ccc(Br)cc3C2(O)C(=O)NCCCOC(C)C)c1 (stereo unspecified)	-11.3	i	i	i	i
COc1ccc2cc1Oc1ccc(cc1)CC1c3c(cc(OC)c4c3Oc3cc5c(cc3O4)CCNC5C2)CCN1C (stereo unspecified)	-20.1	i	i	9*	i
